The record followed here is ChEMBL document CHEMBL4152257, “Discovery of novel β-carboline/acylhydrazone hybrids as potent antitumor agents and overcome drug resistance” (Eur J Med Chem, 2018).

Data set [1] in a line: Resistance index, ratio of IC50 for human A549/TR cells to IC50 for human A549 cells. It counts as functional.
Data set [2] is described as follows: Resistance index, ratio of IC50 for human A2780T cells to IC50 for human A2780S cells. It counts as functional.
In the next data set the test system is A2780S. Briefly: Antiproliferative activity against human A2780S cells after 48 to 72 hrs by MTT assay. Type of data set: functional, cell-based. The procedure, abridged:
(§1)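 Cells in log phase seeded and allowed to adhere, then exposed to graded compound concentrations for 48 h or 72 h; MTT added for a further 2-3 h, formazan dissolved in DMSO. IC50 taken from dose-response curves; mean ± SD of at least three independent experiments.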

For a further data set, the system named is A2780/Taxol. Briefly: Antiproliferative activity against human A2780T cells after 48 to 72 hrs by MTT assay. Type of data set: functional, cell-based. The procedure, abridged: as §1
The next data set has as its system Mus musculus. Briefly: Toxicity in athymic nude Balb/C mouse xenografted with human H460 cells assessed as body weight loss at 30 mg/kg, ip administered once per week measured every 2 days. Type of data set: organism-based. The settings on record: in vivo, 48 h. The procedure, abridged:
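Nude mice, 5-to-6-week-old females, given 5 × 10^6 H460 cells sc in right flank in HBSS; at 100 mm3 tumour volume randomized, 6 per group. Vehicle; oral 100 mg/kg three times weekly; or ip 30 mg/kg once weekly. Toxicity signs and mortality observed daily; body weight measured every 2 days.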

For the next data set, the system named is A549. The data set is described as follows: Antiproliferative activity against human A549 cells after 48 to 72 hrs by MTT assay. Type of data set: functional, cell-based. The procedure, abridged:
as §1

A further data set deals with NCI-H460. Briefly: Antitumor activity against human H460 cells xenografted in athymic nude Balb/C mouse assessed as tumor growth inhibition at 30 mg/kg, ip administered once per week measured every two days relative to control. It counts as functional. Conditions: 48 h, read-out: TGI. The essentials: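 Nude mice (5-6 weeks old, female) implanted sc in right flank with 5 × 10^6 H460 cells in HBSS; at 100 mm3 tumours, randomised 6 per group to vehicle, oral 100 mg/kg three times weekly, or ip 30 mg/kg once weekly. Tumour volume by caliper every 2 days as (π/6) × length × width²; body weight recorded; inhibition from tumour weights versus control.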

The test system of the next data set is A549/TR. Briefly: Antiproliferative activity against human A549/TR cells after 48 to 72 hrs by MTT assay. Type of data set: functional, cell-based. The procedure, abridged: as §1

As for `CC(=O)O[C@H]1C(=O)[C@@]2(C)[C@H]([C@H](OC(=O)c3ccccc3)[C@]3(O)C[C@H](OC(=O)[C@H](O)[C@@H](NC(=O)c4ccccc4)c4ccccc4)C(C)=C1C3(C)C)[C@]1(OC(C)=O)CO[C@@H]1C[C@@H]2O` [PACLITAXEL], the results for the “Ratio IC50” value in data set [1] and in data set [2] were 32.76 and 3852.53, respectively. Also, the IC50 with A2780S amounted to 0.0189 µM; in the data set with A2780/Taxol, 73 µM; with A549, 0.0232 µM; with A549/TR it was 0.759 µM. The Activity in the data set with Mus musculus was less than 5%. Also, the inhibition in vivo at 30 mg/kg in the data set with NCI-H460 is 65.2%.

On to `CC[C@]1(O)C[C@@H]2CN(CCc3c([nH]c4ccccc34)[C@@](C(=O)OC)(c3cc4c(cc3OC)N(C)[C@H]3[C@@](O)(C(=O)OC)[C@H](OC(C)=O)[C@]5(CC)C=CCN6CC[C@]43[C@@H]65)C2)C1` [VINBLASTINE], for which the entries for the “Ratio IC50” value in data set [1] and in data set [2] were 12.72 and 1073.76, respectively. For the same compound, the 50% inhibitory concentration (IC50) in the data set on A2780S worked out at 0.0157 µM; in the data set with A2780/Taxol, 16.9 µM; with A549, 0.0195 µM; in the data set on A549/TR, 0.248 µM.
